Columns and labels:
[1] = molecular target: T1, Microtubule-associated protein tau (Homo sapiens, UniProt P10636); experiment: Inhibition of tau (unknown origin) aggregation expressed in Escherichia coli BL21 (DE3)
Summary of the method: (§1)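 E. coli BL21(DE3) carrying pTARA (T7 RNA polymerase under PBAD) and pRKT42 (four-repeat tau) grown at 37 °C in M9 with 0.5% glucose, antibiotics and 250 μM ThS to OD600 0.6. […] ThS fluorescence ex 430/em 485 nm, normalized to tau-expressing cells (100%) and non-expressing cells (0%); OD600 checked for growth.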

[2] = molecular target: Amyloid-beta precursor protein (Homo sapiens, UniProt P05067); experiment: Inhibition of amyloid beta 40 peptide (unknown origin) aggregation incubated for 2 hr by ThT fluorescence based spectrofluorimetric analysis
Summary of the method: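 Aβ40 peptide aggregation enhanced with 2% HFIP; thioflavin T fluorescence read-out; run in triplicate.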

[3] = molecular target: Cholinesterase (Equus caballus, UniProt P81908); experiment: Inhibition of equine serum BChE using butyrylthiocholine iodide as substrate preincubated for 20 mins followed by substrate addition by DTNB reagent based Ellman's method; type: cell-free
[4] = molecular target: Cholinesterase (Homo sapiens, UniProt P06276); experiment: Inhibition of human recombinant BChE using acetylthiocholine iodide as substrate preincubated for 20 mins followed by substrate addition by DTNB reagent based Ellman's method
Summary of the method: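 Human BChE was assayed by the Ellman spectrophotometric method. IC50 values are means of three independent experiments, each run in triplicate.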

[5] = molecular target: Acetylcholinesterase (Electrophorus electricus, UniProt O42275); experiment: Inhibition of electric eel AChE using acetylthiocholine iodide as substrate preincubated for 20 mins followed by substrate addition by DTNB reagent based Ellman's method
[6] = molecular target: Acetylcholinesterase (Homo sapiens, UniProt P22303); experiment: Inhibition of human recombinant AChE using acetylthiocholine iodide as substrate preincubated for 20 mins followed by substrate addition by DTNB reagent based Ellman's method
[7] = molecular target: T1, Microtubule-associated protein tau; experiment: Inhibition of tau (unknown origin) aggregation expressed in Escherichia coli BL21 (DE3) at 10 uM relative to control; summary of the method: as §1

Sequence of Cholinesterase (Equus caballus, UniProt P81908) (P81908 whole entry): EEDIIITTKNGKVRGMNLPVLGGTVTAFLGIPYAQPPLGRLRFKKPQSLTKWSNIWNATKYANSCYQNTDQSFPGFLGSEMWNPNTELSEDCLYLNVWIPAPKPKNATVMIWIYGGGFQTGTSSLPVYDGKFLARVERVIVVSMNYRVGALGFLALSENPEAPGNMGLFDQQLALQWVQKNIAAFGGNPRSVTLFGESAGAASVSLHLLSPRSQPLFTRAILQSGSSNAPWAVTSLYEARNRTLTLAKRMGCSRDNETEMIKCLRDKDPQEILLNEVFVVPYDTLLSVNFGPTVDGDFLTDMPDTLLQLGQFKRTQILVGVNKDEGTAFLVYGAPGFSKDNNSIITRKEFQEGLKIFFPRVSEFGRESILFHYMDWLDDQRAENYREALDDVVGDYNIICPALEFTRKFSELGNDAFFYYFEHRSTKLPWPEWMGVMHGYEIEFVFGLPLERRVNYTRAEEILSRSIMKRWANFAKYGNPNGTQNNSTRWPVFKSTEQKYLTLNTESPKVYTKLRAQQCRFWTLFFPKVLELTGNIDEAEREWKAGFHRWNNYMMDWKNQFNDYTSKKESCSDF
T1 sequence (P10636 whole entry): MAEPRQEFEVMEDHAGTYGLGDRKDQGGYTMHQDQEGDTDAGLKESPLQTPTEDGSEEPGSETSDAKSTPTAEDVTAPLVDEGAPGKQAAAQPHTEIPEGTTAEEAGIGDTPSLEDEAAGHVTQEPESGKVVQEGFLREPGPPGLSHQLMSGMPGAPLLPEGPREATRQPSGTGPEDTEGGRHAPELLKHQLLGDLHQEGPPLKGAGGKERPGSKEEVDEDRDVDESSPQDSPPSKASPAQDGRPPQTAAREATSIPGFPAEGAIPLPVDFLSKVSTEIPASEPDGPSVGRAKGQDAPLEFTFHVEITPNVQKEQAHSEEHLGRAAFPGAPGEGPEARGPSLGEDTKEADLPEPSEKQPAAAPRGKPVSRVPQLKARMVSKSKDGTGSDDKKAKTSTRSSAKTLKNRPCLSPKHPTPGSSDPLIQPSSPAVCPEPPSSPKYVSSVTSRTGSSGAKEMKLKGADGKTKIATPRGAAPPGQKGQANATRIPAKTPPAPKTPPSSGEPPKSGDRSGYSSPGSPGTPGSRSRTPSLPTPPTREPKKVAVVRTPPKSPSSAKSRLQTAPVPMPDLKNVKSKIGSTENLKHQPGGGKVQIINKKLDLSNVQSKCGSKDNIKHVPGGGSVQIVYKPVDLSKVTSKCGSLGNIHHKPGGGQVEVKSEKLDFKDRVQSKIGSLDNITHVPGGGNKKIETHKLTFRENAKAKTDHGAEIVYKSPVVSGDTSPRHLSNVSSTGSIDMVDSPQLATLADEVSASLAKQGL
Sequence of Acetylcholinesterase (Homo sapiens, UniProt P22303) (P22303 whole entry): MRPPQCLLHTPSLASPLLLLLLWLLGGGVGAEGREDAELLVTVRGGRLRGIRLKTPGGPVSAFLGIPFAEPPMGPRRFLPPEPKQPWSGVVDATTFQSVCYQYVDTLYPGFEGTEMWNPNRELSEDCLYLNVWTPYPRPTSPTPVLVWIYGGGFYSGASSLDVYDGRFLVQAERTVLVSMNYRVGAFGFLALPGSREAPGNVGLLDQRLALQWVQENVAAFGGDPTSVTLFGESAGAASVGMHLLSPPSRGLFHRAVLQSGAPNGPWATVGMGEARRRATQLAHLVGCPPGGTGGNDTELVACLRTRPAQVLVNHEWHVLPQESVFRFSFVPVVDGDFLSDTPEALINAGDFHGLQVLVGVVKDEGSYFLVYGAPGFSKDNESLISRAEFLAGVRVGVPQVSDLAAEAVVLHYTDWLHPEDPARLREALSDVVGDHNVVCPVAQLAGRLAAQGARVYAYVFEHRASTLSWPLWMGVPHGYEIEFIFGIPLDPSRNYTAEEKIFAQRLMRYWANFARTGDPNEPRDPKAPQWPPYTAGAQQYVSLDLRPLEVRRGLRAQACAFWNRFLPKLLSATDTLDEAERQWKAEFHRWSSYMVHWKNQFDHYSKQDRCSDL
Sequence of Cholinesterase (Homo sapiens, UniProt P06276) (P06276 whole entry): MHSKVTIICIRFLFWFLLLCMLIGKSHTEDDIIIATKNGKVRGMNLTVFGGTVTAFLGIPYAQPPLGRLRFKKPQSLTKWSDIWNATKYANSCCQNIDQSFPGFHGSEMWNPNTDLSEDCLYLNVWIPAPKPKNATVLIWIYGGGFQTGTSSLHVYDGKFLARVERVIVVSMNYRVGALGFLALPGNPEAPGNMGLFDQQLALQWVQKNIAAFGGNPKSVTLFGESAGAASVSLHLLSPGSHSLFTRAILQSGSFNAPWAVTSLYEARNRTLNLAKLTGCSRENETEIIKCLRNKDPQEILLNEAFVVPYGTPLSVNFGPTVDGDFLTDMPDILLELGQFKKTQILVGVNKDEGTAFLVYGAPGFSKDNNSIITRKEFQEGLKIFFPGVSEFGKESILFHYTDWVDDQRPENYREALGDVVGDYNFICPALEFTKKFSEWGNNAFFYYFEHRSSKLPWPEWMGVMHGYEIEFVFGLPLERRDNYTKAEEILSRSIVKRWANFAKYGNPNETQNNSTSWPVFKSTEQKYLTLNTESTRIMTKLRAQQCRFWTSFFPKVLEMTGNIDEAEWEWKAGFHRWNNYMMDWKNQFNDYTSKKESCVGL
Sequence of Amyloid-beta precursor protein (P05067 whole entry): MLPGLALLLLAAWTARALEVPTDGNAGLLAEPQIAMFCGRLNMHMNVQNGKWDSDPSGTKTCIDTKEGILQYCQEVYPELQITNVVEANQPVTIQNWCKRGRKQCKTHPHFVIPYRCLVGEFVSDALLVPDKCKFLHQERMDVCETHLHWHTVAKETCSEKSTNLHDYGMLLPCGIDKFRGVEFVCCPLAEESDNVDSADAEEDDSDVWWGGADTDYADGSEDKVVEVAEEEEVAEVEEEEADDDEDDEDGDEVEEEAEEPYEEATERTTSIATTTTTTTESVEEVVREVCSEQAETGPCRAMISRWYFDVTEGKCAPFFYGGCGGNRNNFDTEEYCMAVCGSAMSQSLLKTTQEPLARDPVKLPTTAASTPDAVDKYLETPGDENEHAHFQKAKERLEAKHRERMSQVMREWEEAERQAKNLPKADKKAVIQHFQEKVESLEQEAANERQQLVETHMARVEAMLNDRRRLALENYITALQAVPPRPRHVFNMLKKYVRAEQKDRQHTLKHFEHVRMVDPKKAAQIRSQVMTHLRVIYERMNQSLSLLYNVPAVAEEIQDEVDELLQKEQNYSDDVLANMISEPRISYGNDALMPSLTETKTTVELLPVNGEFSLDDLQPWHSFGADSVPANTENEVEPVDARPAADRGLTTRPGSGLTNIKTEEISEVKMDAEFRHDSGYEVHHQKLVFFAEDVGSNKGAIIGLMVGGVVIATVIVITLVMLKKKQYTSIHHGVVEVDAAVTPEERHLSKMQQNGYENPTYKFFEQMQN
Sequence of Acetylcholinesterase (Electrophorus electricus, UniProt O42275) (O42275 whole entry): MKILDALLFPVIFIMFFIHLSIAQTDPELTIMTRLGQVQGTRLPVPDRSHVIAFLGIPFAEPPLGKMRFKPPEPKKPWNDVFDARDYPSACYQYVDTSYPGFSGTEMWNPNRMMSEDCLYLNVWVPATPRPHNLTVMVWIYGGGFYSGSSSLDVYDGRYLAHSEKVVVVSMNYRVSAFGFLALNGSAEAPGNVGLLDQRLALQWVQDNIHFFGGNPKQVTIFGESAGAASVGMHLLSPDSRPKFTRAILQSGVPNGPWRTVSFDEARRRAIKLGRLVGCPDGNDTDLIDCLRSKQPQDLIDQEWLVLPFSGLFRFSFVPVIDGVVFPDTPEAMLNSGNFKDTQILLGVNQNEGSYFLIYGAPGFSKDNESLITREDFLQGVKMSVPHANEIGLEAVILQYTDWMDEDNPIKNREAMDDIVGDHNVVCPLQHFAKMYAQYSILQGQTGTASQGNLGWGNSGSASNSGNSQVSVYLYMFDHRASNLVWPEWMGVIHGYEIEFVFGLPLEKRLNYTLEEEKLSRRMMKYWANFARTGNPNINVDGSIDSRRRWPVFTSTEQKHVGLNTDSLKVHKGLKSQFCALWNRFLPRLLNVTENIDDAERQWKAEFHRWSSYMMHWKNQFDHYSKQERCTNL

## CCN(CC)CCCNc1ccc([N+](=O)[O-])c2sc3ccc(OC)cc3c(=O)c12
[1]
  IC50: 4.8 µM
[2]
  IC50: 17 µM

## COc1ccc2sc3c(C)ccc(NC[C@@H]4CCCN5CCCC[C@H]45)c3c(=O)c2c1
[1]
  IC50: 5.5 µM
[2]
  IC50: 4.3 µM

## COc1ccc2sc3c(C)ccc(NCC[C@@H]4CCCN5CCCC[C@H]45)c3c(=O)c2c1
[3]
  IC50: 0.14 µM
[1]
  IC50: 14 µM
[4]
  IC50: 0.71 µM
[5]
  IC50: 5.1 µM
[6]
  IC50: 3.59 µM
[2]
  IC50: 2.4 µM

## CCCN(SC[C@H]1CCCN2CCCC[C@H]12)C1=C(Cl)C(=O)c2ccccc2C1=O
[2]
  IC50: 61 µM

## Cc1ccc(NC[C@@H]2CCCN3CCCC[C@H]23)c2c(=O)c3ccccc3oc12
[7]
  inhibition: 35%
[2]
  IC50: 48 µM

## Cc1ccc(NCCC[C@@H]2CCCN3CCCC[C@H]23)c2c(=O)c3ccccc3oc12
[3]
  IC50: 0.37 µM
[1]
  IC50: 23 µM
[4]
  IC50: 0.3 µM
[5]
  IC50: 0.14 µM
[6]
  IC50: 8.81 µM
[2]
  IC50: 13 µM

## Cc1ccc(NCC[C@@H]2CCCN3CCCC[C@H]23)c2c(=O)c3cc(O)ccc3sc12
[3]
  IC50: 0.16 µM
[1]
  IC50: 8.9 µM
[4]
  IC50: 0.9 µM
[5]
  IC50: 3.2 µM
[6]
  IC50: 4.26 µM
[2]
  IC50: 2.4 µM

## COc1ccc2sc3c([N+](=O)[O-])ccc(NCCC[C@@H]4CCCN5CCCC[C@H]45)c3c(=O)c2c1
[3]
  IC50: 2 µM
[1]
  IC50: 3 µM
[4]
  IC50: 7.31 µM
[5]
  IC50: 0.12 µM
[6]
  IC50: 1.75 µM
[2]
  IC50: 7.9 µM

## Cc1ccc(NCCCSC[C@@H]2CCCN3CCCC[C@H]23)c2c(=O)c3ccccc3sc12
[3]
  IC50: 0.088 µM
[1]
  IC50: 20 µM
[4]
  IC50: 0.007 µM
[5]
  IC50: 0.18 µM
[6]
  IC50: 7.84 µM
[2]
  IC50: 4.3 µM

## Cc1ccc(NCCC[C@@H]2CCCN3CCCC[C@H]23)c2c(=O)c3ccccc3sc12
[7]
  inhibition: 26%
[2]
  IC50: 4.3 µM

Source: ChEMBL document CHEMBL5335771, “Thioxanthenone-based derivatives as multitarget therapeutic leads for Alzheimer's disease” (Eur J Med Chem, 2023)
